Reference: the RNAGym collection of RNA variant scans (doi:10.1126/science.aae0568)
Fewer inactive variants are shown than the library holds.

B1: tRNA (parent)
chain: GUUCCGUUGGCGUAAUGGUAACGCGUCUCCCUCCUAAGGAGAAGACUGCGGGUUCGAGUCCCGUACGGAACG

Variants of: B1
Test: yeast fitness relative to wild type (ratio to wild type); higher = fitter; tRNA-Arg(CCU), competitive growth, 37 C, YPD
How it was run: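 A pool of Saccharomyces cerevisiae strains, each with a tRNA-Arg(CCU) gene variant at the native genomic locus, was competed in YPD at 37°C for 24 hours across six parallel replicates. The variants had been chemically synthesised at a 3% per-site mutation rate over 69 sites, and gene amplicons before and after competition were read by 100-nucleotide paired-end sequencing. Darwinian fitness relative to wild type rested on changes in genotype frequencies. Genotypes required ≥ 100 starting reads, and estimates < 0.5 were set to 0.5.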
For GUUCCGUAGGCGUAAUGGUAACGCGUCUCCCUCCUAAGGAGAAGACUGCGGGUUCGAGUCCCGACCGAAACG, the yeast fitness was ≤ 0.5. For GUUCCGUUGGCGUAAUGGUACCGCGUCUCCCUCCUAAGGAGAAGACUGCGGGUUCGAGUACCGUACGGGACG, the yeast fitness was ≤ 0.5. For GUUCCGUUGGCGUAAUGGUAACGCGUCUCCCUCCAAAGGAGAAGACUGCGGGUUCGAGUCCCGUACGGAUCG, the yeast fitness was 0.787. For GAUCCGUUGGCGUAAUGGUGACGCGUCUCCCUCCUAAGGAGAAGACUGUGGGUUCGAGUCCCGUACGGAACG, the yeast fitness was 0.605. For GUUCCGUUGACAUAAUGGUAACGCGUCUCCCUCCUAAGGAGAAGACUGCGGGUUCGAGUCCCGUACGGAACG, the yeast fitness was 0.805. GUUCCGUUGGCGAAAUGGUAACGCGUCUCCCUCCUAAGGAGAAGACUGCGGGUUCGAGUCCCGAACGGAACG gave a yeast fitness of 0.832. For GUUCGGUUGCCGUAAUGGGAACGCGUCUCCCUCCUAAGGAGAAGCCUGCGAGUUCGAGUCCCGUACGGAACG, the yeast fitness was ≤ 0.5. In the case of GUUCCGUUGCCGUCAUGAUAACGCGUCUCCCUCCUAAGGAGAAGACUGCGGGUUCGAGUCCCGUACGGAACG, the yeast fitness is reported as ≤ 0.5. With GUUCCGUUGGCGUAAUGGUAAGGUGUCUCCCUCCUAAGGAGAAGACUGCGGGUUCGAGUCCCGUACGGAACG the yeast fitness was 0.894. For GUUCCGUUGGCGUAAUCGUAACGCGUCUCCCUCCUAAGGAGGAGACUGCGGGUUUGAGUCCCGUACGGAACG, the yeast fitness was ≤ 0.5. In the case of GUUCCGUUGGCGUAAUGGUAACGCGUCUCCCCCCUAUGGAGAAGACUGCGGGUUCCUGUCCCGUACGGAACG, the yeast fitness is reported as ≤ 0.5. Variant GCUCGGUUGGCGUAAUGGUAACGCGUCUCCCUCCUAAGGAGAAGACUGCGGGUUCGAGUCCUGUACGGAACG has a yeast fitness of 0.717. For GUGCCGUUGGCGUAAUGGUAACGCGUCUCCCUCCUAAGGAGAAGACUGCGGGUUCGAGUUCCGUACGGAACG, the yeast fitness was 0.66. For GUUGCGUUGGCGUCAUGGUAACGCGUCUCCUUCCAAAGGAGAAGACGGCGGGUUCGAGUCCCGUACGGAACG, the yeast fitness was ≤ 0.5. In the case of GUUCCGUUGGGGUAAUGGUCACGCGUCUCCCUCCUAAGGAGCAGACUGCGGGUUCGUGUCCCGUACGGAACG, the yeast fitness is reported as ≤ 0.5. GUUCCGUUGGCGUAAUGGUAAUGCGUCUCCCUCCUAAGGAGAAGACUGCGGGUUGGAGUCCCGUACGGACCG gave a yeast fitness of 0.558. For GCUCCGUUGGCGUUAUGGUAUCGCGUCUCCCUCCUAAGGAGAAGACUGCGGGUUCGAGUCCCGUACGGAACG, the yeast fitness was 0.596. With GUUCCGUCGGUGUAAUGGUAACGCGUCUCCUUCCUAAGGAGAAGACUGCGGGUUCGAGUCCCGUACGGAACG the yeast fitness was 0.576. For GUUACGUUGGCGUAAUGGUAACGCGUUGCCCUGCUGAGGAGAAGACUGCGGGUUCGAGUCGCGUACGGAACG, the yeast fitness was ≤ 0.5. Work on GUUCCGUUGGCGUAAUGGUUACGCGUCUCCCUCCUAAGGAGAAAACUGCGGGUUCGAGUCCCGUACGGAACG yielded a yeast fitness of 0.662. In the case of GUUCCGUCGGCGUACUGGUAACGCGUCUCCCUCUUAGGGUGAAGACUGCGGGUUCGAGUCCCGUACGGAACG, the yeast fitness is reported as ≤ 0.5. In the case of GUUCCGUUGGCGUAAUGGUAACCCGUCUGCCUCCUAAGGAGAUGACUGCAGGUUCGGGUCCCGUACGGAACG, the yeast fitness is reported as ≤ 0.5. Work on GUUCCGUUGGCGUAAAGGUAACGCGUCUCCCUCCUAAGGAGAAGACUGCGGGUUCGAGUCCCGCACGGAACG yielded a yeast fitness of 0.929. In the case of GGUCCAUUGGCGUAAUGGUAAUGCGUUUCCCUCCUUAGGAGAAGACUGCGGGUUCGAGUGCCGUACGGAACG, the yeast fitness is reported as ≤ 0.5. For GUUCUGUUGGGGUAAUGGUAACGGGUCUCCCUCCUAAGGAGAAGACUGCGGGUUCGAGUCCCGUACGGAACG, the yeast fitness was ≤ 0.5. GACCCGUUGGCGUAAUGGUAACGCGUCUCCCUCCUAAGGAGAAGACUGCGGGUUCGAGUCCCGUACGGAACG showed a yeast fitness of 0.931. In the case of GUUCCGUUGGGGUAAUGGUAACGCGUCUCCCUCCUAAGGAAAAGACAGUGGGUUCGAGCCCCGUACCGAUCG, the yeast fitness is reported as ≤ 0.5. With GUUCCAUUGGCGUAAUGGUAACGUGUCUCCCUCCUAAGGAGAAGACUGCGGGUUCGCGUCCCGUACGUCACG the yeast fitness was ≤ 0.5. Work on GUUCCGUUGGCGUAAUGGUACCGCGUCUCCCUCCUAAGGAGUAGACUGCGGGUUCGAGUCCCGUACGGAACG yielded a yeast fitness of 0.639. Variant GUUCCGCUGGCGUAAUGGUAAGGCGUCUCCCUCCUAAGGAGAAGACUGCGGGUUCGAGUCCCGUACGGAACG has a yeast fitness of 0.842. For GUUCCGUUGGUGUAAUGGUAACGCGUCUCCCUCCUAAGGAGAACACUGCGGGUUCGAGUCCCGUACAGAACG, the yeast fitness was 0.638. With GUUCCGUUGGCGUAAUGGAAACGCGUCUCCUUCCUAAGGAGAAGACUGCGGGAUCGAGUCCCGUACGGAACG the yeast fitness was ≤ 0.5. In the case of GUUCAGUUGGCGUAAUGGUUACGCGUCUCCCUCCUAAGGAGAAGACUGCGGGUUCGAGUCCCGUGCGGAACG, the yeast fitness is reported as 0.591. With GUUCCGUUGGCGUAAUGAUAGCGCGUCUCCCUCCUAAGGAGAAGACUGCGGGUUCGAGUCCCGUAUGGAACG the yeast fitness was ≤ 0.5. In the case of GUUCCGUUGGCGUAAUGGUAACGCGGCUCCUUCCUAAGGAGAAGACUGCGGGUACGAGUCCCGUACGGAACG, the yeast fitness is reported as 0.569. For GUUCUGUUGGCGUAAUGGUAACGCGUCUCCCUCCUAAGGAGAAGAGUGCGGGUUCGAGUCCUGUAGGGAACG, the yeast fitness was 0.538. With GUUCCGUUGGCGUAAUGGUAACGCGUCUCCAUCCUAAGGAGAAGACUGCGGGUUCGAGUCACGUACGGAACG the yeast fitness was ≤ 0.5.
